Published values collected from several papers.
Medium: Caco-2

The Papp B→A of `N#Cc1ccc(C[C@H](Nc2nnc(-c3ccc(F)cc3)o2)C(=O)N2CCc3ccccc32)cc1` is reported as 237 ×10⁻⁶ cm/s (100 µM; 2 h).
`CCCCCOC(=O)Nc1nc(=O)n([C@@H]2O[C@H](C)[C@@H](O)[C@H]2O)cc1F` has a Papp B→A of 14.3 ×10⁻⁶ cm/s (4 h).
`CC[C@]1(O)C[C@@H]2CN(CCc3c([nH]c4ccccc34)[C@@](C(=O)OC)(c3cc4c(cc3OC)N(C)[C@H]3[C@@](O)(C(=O)OC)[C@H](OC(C)=O)[C@]5(CC)C=CCN6CC[C@]43[C@@H]65)C2)C1` has a Papp B→A of 22.9 ×10⁻⁶ cm/s (10 µM; 2 h).
The Papp B→A of `N#Cc1ccc(C[C@H](NC(=O)c2cc3cc(F)ccc3[nH]2)C(=O)N2CCc3ccccc32)cc1` is reported as 386 ×10⁻⁶ cm/s (100 µM; 2 h).
With `C[C@H]1O[C@@H](O[C@H]2[C@@H](O)C[C@H](O[C@H]3[C@@H](O)C[C@H](O[C@H]4CC[C@@]5(C)[C@H](CC[C@@H]6[C@@H]5C[C@@H](O)[C@]5(C)[C@@H](C7=CC(=O)OC7)CC[C@]65O)C4)O[C@@H]3C)O[C@@H]2C)C[C@H](O)[C@@H]1O` the Papp B→A was 13.6 ×10⁻⁶ cm/s (10 µM; 2 h).
`C[C@@H]1O[C@@H](O[C@H]2[C@H](Oc3cc(O)c4c(c3)O[C@H](c3ccc(O)cc3)CC4=O)O[C@H](CO)[C@@H](O)[C@@H]2O)[C@H](O)[C@H](O)[C@H]1O` gave a Papp B→A of 8.02 ×10⁻⁶ cm/s (100 µg/mL; 2 h).
For `C[C@H]1O[C@@H](O[C@H]2[C@@H](O)C[C@H](O[C@H]3[C@@H](O)C[C@H](O[C@H]4CC[C@@]5(C)[C@H](CC[C@@H]6[C@@H]5C[C@@H](O)[C@]5(C)[C@@H](C7=CC(=O)OC7)CC[C@]65O)C4)O[C@@H]3C)O[C@@H]2C)C[C@H](O)[C@@H]1O`, the Papp B→A was 17.9 ×10⁻⁶ cm/s (5 µM; 2 h).
With `COc1ccc([C@@H]2CC(=O)c3c(O)cc(O)cc3O2)cc1O` the Papp B→A was 21.4 ×10⁻⁶ cm/s (100 µg/mL; 2 h).
`COc1cc(NC(=O)Cn2cc(Cl)c3cc(F)c(-c4cnn(C)c4)cc32)cc(OC)c1OC` gave a Papp B→A of 1.51 ×10⁻⁶ cm/s.
`O=C(CCc1ccc(O)cc1)c1c(O)cc(O)cc1O` gave a Papp B→A of 12.2 ×10⁻⁶ cm/s (100 µg/mL; 2 h).
For `N#Cc1ccc(C[C@H](Nc2nnc(-c3ccc(F)cc3)s2)C(=O)N2CCc3ccccc32)cc1`, the Papp B→A was 314 ×10⁻⁶ cm/s (100 µM; 2 h).
With `Cc1cc(C)c(CNC(=O)c2cc(Cl)c3c(c2C)O[C@@](C)([C@H]2CC[C@H](N(C)C)CC2)O3)c(=O)[nH]1` the Papp B→A was 19 ×10⁻⁶ cm/s (30 µM).
For `O=C(CCc1ccc(O)cc1)c1c(O)cc(O)cc1O[C@@H]1O[C@H](CO)[C@@H](O)[C@H](O)[C@H]1O`, the Papp B→A was 5.39 ×10⁻⁶ cm/s (100 µg/mL; 2 h).
